Results: ChEMBL document CHEMBL1154931, “Exploration of a new series of PAR1 antagonists” (Bioorg Med Chem Lett, 2010)
The source made the active and inactive calls. The rule behind the calls is not given here.

Columns and labels:
[1] = target: T1, Proteinase-activated receptor 1 (Homo sapiens) (UniProt P25116); test: Antagonist activity at PAR1 expressed in CHO cells assessed as inhibition of SFLLR-NH2-induced calcium release at 10 uM by FLIPR assay; assay type: functional, cell-based
T1 sequence (whole entry): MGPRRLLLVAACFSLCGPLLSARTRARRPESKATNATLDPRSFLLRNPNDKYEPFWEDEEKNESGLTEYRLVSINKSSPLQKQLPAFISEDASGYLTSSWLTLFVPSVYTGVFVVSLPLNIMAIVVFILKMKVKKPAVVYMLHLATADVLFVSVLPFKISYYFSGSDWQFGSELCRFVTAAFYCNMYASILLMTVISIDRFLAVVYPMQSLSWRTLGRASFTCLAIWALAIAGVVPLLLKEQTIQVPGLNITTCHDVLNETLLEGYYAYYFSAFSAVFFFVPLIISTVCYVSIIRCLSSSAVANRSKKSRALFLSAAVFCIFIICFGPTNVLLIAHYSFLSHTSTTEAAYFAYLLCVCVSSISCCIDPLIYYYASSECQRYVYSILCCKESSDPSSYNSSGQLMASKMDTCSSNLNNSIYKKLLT
How it was run: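 Calcium release triggered by 1 µM SFLLR-NH₂; test compound at 10 µM, read as % inhibition of the agonist response. Values are mean SEM of at least two independent determinations, each run in triplicate.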

[2] = tested on: Rattus norvegicus; test: Antithrombotic activity in rat assessed as increase in occlusion time of arteriovenous shunt at 1.25 mg/kg, iv; assay type: functional
How it was run: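 Arteriovenous extracorporeal shunt in anesthetized rats, compound dosed at 1.25 mg/kg. Read-out is % increase of occlusion time.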

[3] = target: T2, Proteinase-activated receptor 1 (Homo sapiens, UniProt P25116); test: (§1) Antagonist activity at PAR1 expressed in CHO cells assessed as inhibition of SFLLR-NH2-induced calcium release by FLIPR assay; assay type: functional, cell-based; conditions: read-out: pA2 (converted)
T2 sequence (P25116 whole entry): T1 sequence (whole entry)
How it was run: (§2)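 Concentration-response study in the same calcium-release screen, with release induced by 1 µM SFLLR-NH₂. Used to separate partial from fully competitive antagonists; pA₂ was derived for full antagonists only.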

[4] = Antiaggregatory activity in human platelets assessed as inhibition of SFLLR-induced aggregation; assay type: functional, Platelet
[5] = target: T1, Proteinase-activated receptor 1 (Homo sapiens); test: as §1; assay type: functional, cell-based; how it was run: as §2

Row | SMILES | inhibition [1] [%] | further results
1 | Cc1cccc(-c2ccc(C(=O)/C=C/c3c(F)cccc3F)nc2)c1C | 40 | –
2 | Cc1cccc(-c2ccc(C(=O)/C=C/c3c(F)cccc3F)cn2)c1C | 74 | –
3 | N#Cc1ccccc1/C=C\C(=O)N1CCC(N(Cc2ccc(F)cc2)Cc2ccccn2)C(F)C1 (stereo not drawn) | 68 | Activity [2]: 53%; Kb [3]: 589 nM; pKb [4]: 5.68
4 | O=C(c1cc2ccccc2[nH]1)N1CCN(Cc2ccccc2)CC1 | 2 | –
5 | N#Cc1ccccc1/C=C/C(=O)N1CCC(N(Cc2ccc(F)cc2)Cc2ccccn2)C(F)C1 (stereo not drawn) | 33 | –
6 | O=C(/C=C/c1ccccc1Cl)N1CCN(Cc2ccc(F)cc2)CC1 | 93 | Activity [2]: 28%; Kb [3]: 380 nM; pKb [4]: 5.52
7 | O=C(/C=C\c1c(F)cccc1F)N1CCC(NCc2ccc(F)cc2)C(F)C1 (stereo not drawn) | 25 | –
8 | O=c1c(/C=C/c2ccccc2Cl)c(N2CCN(Cc3ccc(F)cc3)CC2)c1=O | 23 | –
9 | O=C(/C=C/c1c(F)cccc1F)N1CCC(NCc2ccc(F)cc2)CC1 | 0 | –
10 | O=C(/C=C/c1c(F)cccc1F)c1ccc(N2CC=CC2)cn1 | 60 | –
11 | O=C(/C=C/c1c(F)cccc1F)c1ccc(NC2CCCCC2)nc1 | 41 | –
12 | N#Cc1ccccc1/C=C/c1c(N2CCN(CC3CCCCC3)CC2)c(=O)c1=O | 84 | Kb [3]: 427 nM; pKb [4]: 4
13 | O=C(/C=C/c1ccccc1Cl)c1ccc(NC2CCCC2)nc1 | 11 | –
14 | O=C(c1cc2ccccc2o1)N1CCN(Cc2ccccc2)CC1 | 1 | –
15 | N#Cc1ccccc1/C=C/C(=O)c1ccc(NC2CCCC2)nc1 | 84 | Activity [2]: 28%; Kb [3]: 933 nM; pKb [4]: 5.05
16 | O=C(/C=C\c1ccccc1Cl)N1CCC(Nc2ccc(F)cc2)C(F)C1 (stereo not drawn) | 85 | Kb [3]: 389 nM; pKb [4]: 4

Row | SMILES | inhibition [1] [%] | further results
17 | O=C(c1cc2c(F)cccc2s1)N1CCN(Cc2ccccc2)CC1 | 4 | –
18 | N#Cc1ccccc1/C=C/c1c(N2CCN(Cc3ccsc3)CC2)c(=O)c1=O | 97 | Kb [3]: 389 nM; pKb [4]: 4
19 | N#Cc1ccccc1/C=C/C(=O)c1ccc(NC2CCCCC2)nc1 | 53 | –
20 | O=c1c(/C=C/c2ccccc2Cl)c(N2CCN(Cc3ccsc3)CC2)c1=O | 27 | –
21 | O=c1c(/C=C/c2ccccc2Cl)c(N2CCN(Cc3ccccc3)CC2)c1=O | 85 | pA2 [5]: Active
22 | N#Cc1ccccc1/C=C\C(=O)N1CCC(NCc2ccc(F)cc2)C(F)C1 (stereo not drawn) | 40 | –
23 | O=C(/C=C/c1ccccc1Cl)c1ccc(NC2CCCCC2)nc1 | 97 | pA2 [5]: Active
24 | O=C(/C=C/c1c(F)cccc1F)c1ccc(N2CCCC2)nc1 | 20 | –
25 | N#Cc1ccccc1/C=C/C(=O)c1ccc(N2CC=CC2)cn1 | 52 | –
26 | Cc1cccc(-c2ccc(C(=O)/C=C/c3ccccc3Cl)cn2)c1C | 32 | –
27 | O=c1c(/C=C/c2ccccc2Cl)c(N2CCN(CC3CCCCC3)CC2)c1=O | 41 | –
28 | O=C(/C=C/c1ccccc1Cl)c1ccc(N2CC=CC2)cn1 | 13 | –
29 | O=C(C1=Cc2ccccc2OC1)N1CCN(Cc2ccc(F)cc2)CC1 | 16 | –
30 | O=C(/C=C\c1ccccc1Cl)N1CCC(N(Cc2ccc(F)cc2)Cc2ccccn2)C(F)C1 (stereo not drawn) | 23 | –
31 | Cn1c(C(=O)N2CCN(Cc3ccccc3)CC2)cc2ccccc21 | 11 | –
